This passage reports IC50 results from ChEMBL document CHEMBL1139961, “Synthesis and evaluation of isoxazole derivatives as lysophosphatidic acid (LPA) antagonists” (Bioorg Med Chem Lett, 2007).

Assay [1] addresses Lysophosphatidic acid receptor 1 (Homo sapiens, UniProt Q92633). As to the kind of experiment: Antagonist activity at human recombinant LPA1 receptor expressed in CHOK1 cells assessed as inhibition of lysophosphatidic acid-induced intracellular calcium influx. It counts as functional, cell-based, CHO-K1. In outline:
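LPA1-transfected CHO-K1 cells grown in aMEM/F12 with 400 µg/ml Zeocin and 7% FBS. Loaded with Fluo-3 AM in 20 mM Hepes/HBSS/2.5 mM probenecid, 1 h, 37 °C. Washed, resuspended with 0.1% BSA, 24,000 cells/well. FLIPR fluorescence (ex 488/em 540 nm) read before and after compound addition, with or without 1 µM LPA. IC50 is the mean of at least two runs.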
On the technique in general: Calcium flux is commonly read through the fluorescence of an indicator in the cells.

The target in assay [2] is Lysophosphatidic acid receptor 1 (Rattus norvegicus, UniProt P61794). As to the kind of experiment: Antagonist activity at LPA1 receptor in rat hepatic stellate cells assessed as inhibition of lysophosphatidic acid-induced intracellular calcium influx. Type of assay: functional, cell-based. In outline:
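Stellate cells isolated from male Wistar rat liver, seeded overnight at 24,000 cells/well. Loaded with 4 µM Fluo-3 AM in buffer (0.1% BSA, 20 mM Hepes, HBSS, 2.5 mM probenecid), 37 °C, 1 h, then FLIPR Ca2+ read. Test substance added with LPA at 5 µM final. LPA without compound = 100%, no LPA = 0%. IC50 is the mean of at least two runs.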

Sequence of Lysophosphatidic acid receptor 1 (Homo sapiens, UniProt Q92633) (Q92633 whole entry): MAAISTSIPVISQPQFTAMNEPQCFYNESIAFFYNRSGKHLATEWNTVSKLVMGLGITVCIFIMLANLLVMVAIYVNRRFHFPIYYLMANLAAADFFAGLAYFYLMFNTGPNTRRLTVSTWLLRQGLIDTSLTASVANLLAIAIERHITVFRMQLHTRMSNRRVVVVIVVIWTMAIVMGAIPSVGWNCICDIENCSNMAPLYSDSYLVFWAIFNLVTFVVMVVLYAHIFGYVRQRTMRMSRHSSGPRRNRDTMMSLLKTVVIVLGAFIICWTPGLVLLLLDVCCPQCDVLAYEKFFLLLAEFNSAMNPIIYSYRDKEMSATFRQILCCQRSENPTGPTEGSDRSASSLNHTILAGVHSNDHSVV
Sequence of Lysophosphatidic acid receptor 1 (Rattus norvegicus, UniProt P61794) (P61794 whole entry): as the sequence (Q92633 whole entry) above, with I4A, I8S, P22Q, H40Y, I61V, E193D, N194H, I269V, S331N, T335N counted along it

Regarding `CC(OC(=O)Nc1ccccc1-c1ccc(CSCCC(=O)O)cc1)c1ccccc1Cl` (centres undefined), the IC50 – broadly, the concentration needed to halve the response being measured – was more than 40000 nM in assay [1] and more than 20000 nM in assay [2].

`Cc1noc(-c2ccc(CSCCC(=O)O)cc2)c1NC(=O)OC(C)c1ccccc1Cl` (centres undefined): the IC50 amounted to 510 nM in assay [1] and 160 nM in assay [2].

Consider `CC(OC(=O)Nc1conc1-c1ccc(CCSCC(=O)O)cc1)c1ccccc1Cl` (centres undefined), for which the figures for the IC50 in assay [1] and in assay [2] were 130 nM and 100 nM, respectively.

Consider `CC(OC(=O)Nc1conc1-c1ccc(CCC(C)(C)CC(=O)O)cc1)c1ccccc1Cl` (centres undefined), for which the IC50 in assay [1] was determined as 370 nM; in assay [2], 120 nM.

In the case of `CC(OC(=O)Nc1conc1-c1ccc(CS(=O)(=O)CCC(=O)O)cc1)c1ccccc1Cl` (centres undefined), the IC50 is 280 nM in assay [1] and 110 nM in assay [2].

On to `CC(OC(=O)Nc1conc1-c1ccc(CCCCC(=O)O)cc1)c1ccccc1Cl` (centres undefined), for which the IC50 in assay [1] worked out at 200 nM; in assay [2], 72 nM.

Turning to `CC(OC(=O)Nc1conc1-c1ccc(CSCCS(=O)(=O)O)cc1)c1ccccc1Cl` (centres undefined), the IC50 in assay [1] came out at 430 nM; in assay [2], 74 nM.

For the molecule `CC(OC(=O)Nc1conc1-c1ccc(CSCCC(=O)O)cc1)c1ccccc1Cl` (centres undefined), the half-inhibitory concentration (IC50) was determined as 220 nM in assay [1] and 49 nM in assay [2].

Take `CC(OC(=O)Nc1conc1-c1ccc(CSCCC(=O)O)cc1)C1=C(Cl)CCCC1` (centres undefined): the IC50 amounted to 170 nM in assay [1] and 56 nM in assay [2].

Take `CC(OC(=O)Nc1conc1-c1ccc(NC(=O)CCC(=O)O)cc1)c1ccccc1Cl` (centres undefined): the IC50 in assay [1] came out at 140 nM; in assay [2] it was 73 nM.

Turning to `CC(OC(=O)Nc1cnoc1-c1ccc(CSCCC(=O)O)cc1)c1ccccc1Cl` (centres undefined), the IC50 was 260 nM in assay [1] and 81 nM in assay [2].

Regarding `CC(OC(=O)Nc1conc1-c1ccc(CSCCC(=O)O)cc1)C1=C(Cl)CCC1` (centres undefined), the IC50 in assay [1] is 130 nM; in assay [2], 29 nM.
